Hits are enriched below; roughly 2% of the tested compounds scored in any of these assays.
RBBP9 inh: inhibitors of human serine hydrolase RBBP9 | 220,000 compounds, 0.2% hits | inhibition, % at 7.94 µM | O75884 | recombinant RBBP9, FP-Rh probe fluorescence polarization;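 active means inhibition above the campaign mean of all tested compounds plus 3 SD, cut at about 14% in these data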;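 further: plate controls were DMSO wells with RBBP9 for no effect and wells lacking RBBP9 protein for full effect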
Target sequence (O75884 whole entry, looked up): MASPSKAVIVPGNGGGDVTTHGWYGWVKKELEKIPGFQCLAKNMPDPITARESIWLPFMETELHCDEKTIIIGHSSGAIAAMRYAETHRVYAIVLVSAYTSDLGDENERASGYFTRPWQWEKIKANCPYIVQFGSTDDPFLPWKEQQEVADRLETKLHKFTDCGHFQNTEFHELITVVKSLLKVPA
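system = RBBP9 protein | input = RBBP9 at 2.5 µM in dispensed solution, before mixing | measured by = fluorescence polarization (mP), excitation 525 nm, emission 598 nm | incubation = enzyme-compound preincubation 30 min, then probe labeling 45 min, 25 °C | buffer or medium = Tris-NaCl-Pluronic buffer, pH 8.0 | compound = single dose 7.94 µM | also added = FP-Rh probe, 375 nM dispensing solution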
PfM18AAP inh-1: PfM18AAP enzyme inhibition; AID 1822; 290,000 compounds, 1.2% hits; inhibition, % at 7.35 µM; recombinant PfM18AAP, H-Glu-NHMec fluorogenic cleavage;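 active means inhibition above the campaign mean inhibition over all tested compounds plus 3 SD, cut at about 28% in these data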;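 further: 0% = plate median of test compound wells and 100% = 2 mM ZnCl2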
TbHK1 inh: blocks Trypanosoma brucei hexokinase 1 activity; recombinant TbHK1, G6PDH-coupled NADH A340; 220,000 compounds, 0.11% hits; inhibition, % at 10 µM;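 active means inhibition of 50% or more in the single-dose primary screen; inactive means inhibition below 50%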
TNF necrop inh: inhibitors of TNF-alpha induced necroptosis in Jurkat FADD-/- cells; Jurkat FADD-/- TNF necroptosis rescue, ATP luminescence, 24 h; 0 = TNF only, 100 = no-TNF cells; activation (protection from cell death), % at 10 µM; 220,000 compounds, 0.068% hits;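 active means activation, meaning protection from cell death, of at least 50% relative to plate controls; inactive means activation below 50%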;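 further: necroptosis triggered by 40 ng/mL TNF-alpha added together with compound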
Hep lipid drop: modulators of hepatic lipid droplet formation; inhibition, % at 6.5 µM; AID 1656; 240,000 compounds, 0.4% hits; AML12 mouse hepatocytes, oleate lipid droplets, BODIPY imaging;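 active means lipid droplet intensity inhibited by at least 50%, with more than 500 cells counted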
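material = mouse AML12 hepatocyte cell line, fixed after treatment | also added = 100 µM oleic acid challenge | doses = compound at 6.5 µM only | schedule = overnight exposure | technique = Image-based BODIPY and DAPI two-channel analysis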
L929 necroptosis: L929 zVAD cell death inhibition. L929 zVAD necroptosis rescue, ATP luminescence, 24 h; with zVAD 60 µM. viability rescue, % at 10 µM. 220,000 compounds, 0.38% hits. AID 1377;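 active means activation, scaled between plate controls, above about 75%, limit read from the data; inactive means activation under that limit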;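 further: 0% = zVAD with DMSO and 100% = DMSO alone without zVAD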
PfM18AAP inh-2: PfM18AAP inhibition, confirmation. shares compounds with PfM18AAP inh-1. recombinant PfM18AAP, H-Glu-NHMec fluorogenic cleavage. inhibition, % at 7.35 µM. 2,400 compounds, 28% hits. AID 2170;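 active means mean inhibition over replicate wells above the hit cutoff set for the earlier primary screen, cut at about 29% in these data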;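 further: 0% = median of test compound wells and 100% = 2 mM ZnCl2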
CTSL1 confirm: Cathepsin L (human) inhibition, confirmation. shares compounds with PfM18AAP inh-1. purified cathepsin L1, Z-Leu-Arg-MCA fluorescence. inhibition, % at 5.96 µM. 2,400 tested, under 10 active. AID 2178;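 active means average inhibition across replicates above the hit cutoff set in the earlier primary screen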;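 further: 0% = median of test compound wells and 100% = Z-Phe-Ala-diazomethylketone 1 µM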
Target sequence (P07711 whole entry, looked up): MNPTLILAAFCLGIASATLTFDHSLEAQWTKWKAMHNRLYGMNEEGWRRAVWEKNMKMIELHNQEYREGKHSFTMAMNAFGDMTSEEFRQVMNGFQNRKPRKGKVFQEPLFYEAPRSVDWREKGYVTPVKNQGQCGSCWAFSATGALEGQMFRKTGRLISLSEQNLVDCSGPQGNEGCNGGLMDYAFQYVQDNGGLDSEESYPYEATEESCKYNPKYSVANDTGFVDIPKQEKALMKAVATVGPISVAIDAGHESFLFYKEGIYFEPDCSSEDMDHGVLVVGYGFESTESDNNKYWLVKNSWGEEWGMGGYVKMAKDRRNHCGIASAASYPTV
The depositor's hits bear a star; u = inconclusive; x = not tested or not shown.

SMILES | RBBP9 inh | PfM18AAP inh-1 | TbHK1 inh | TNF necrop inh | Hep lipid drop | L929 necroptosis | PfM18AAP inh-2 | CTSL1 confirm
CCN(CC)S(=O)(=O)c1cc([N+](=O)[O-])ccc1NNC(=O)Nc1ccc(F)cc1 | -6.7 | 36.8* | -12.6 | 3.4 | -19.4 | 0.5 | 29.1* | 4.2
O=C(/C=C/c1ccccc1)C1=C(O)C(=O)N(CCO)C1c1cccc([N+](=O)[O-])c1 (stereo unspecified) | -2.9 | -3.3 | -34.9 | 4.5 | 0.3 | 0.9 | x | x
Cc1nccn1CCCNC(=O)CC1C(=O)NCCN1Cc1ccc(F)cc1Cl (stereo unspecified) | x | 9.2 | x | x | 22.7 | x | x | x
COc1ccc(C(=O)NC(C)CCc2ccccc2)cc1[N+](=O)[O-] (stereo unspecified) | x | 3.2 | x | x | -4.9 | x | x | x
O=C(NC(=S)NNC(=O)c1cc2ccccc2cc1O)c1ccco1 | -1.9 | 20.0 | -23.9 | -1.2 | 15.8 | -0.6 | x | x
O=c1c2ccccc2cnn1Cc1n[nH]c(=S)n1-c1ccc(F)cc1 | -6.8 | 35.9* | -0.2 | 0.7 | 9.2 | 5.4 | -1.3 | 2.1
O=C(O)CCC(=O)Nc1ccc(N2CCCCCC2)cc1 | 7.7 | 43.8* | 2.2 | -1.7 | -1.0 | -0.5 | -1.0 | 1.1
Cn1c(CSc2ncn[nH]2)nc2ccccc21 | -6.1 | 53.2* | -5.4 | 0.3 | x | 0.8 | 9.5 | -5.4
Cn1c(=O)c2c([nH]c(=S)n2CCCc2ccccc2)n(C)c1=O | x | 44.4* | x | x | -0.7 | x | 29.7* | -0.9
Clc1ccc(Nc2ncn[nH]2)cc1 | -12.7 | 34.0* | 4.1 | -0.6 | x | 0.1 | 18.4 | 4.2
Cc1ccc(-c2cc(C(=O)N/N=C/c3c(C)nn(-c4ccccc4)c3C)[nH]n2)cc1 | -9.3 | -2.7 | -13.6 | -21.8 | u | 6.2 | x | x
Cn1ncc2c(NNC(=O)c3ccc(Cl)cc3Cl)ncnc21 | 9.4 | 40.9* | -0.7 | 2.8 | -10.6 | 1.3 | -2.0 | 0.5
Cc1cccc(C2Nc3cccc4cccc(c34)N2)c1 | x | 32.9* | x | x | -3.8 | x | -4.5 | 1.2
N#C/C(=C\c1ccc(-c2ccccc2)o1)C(=O)Nn1cnnc1 | -6.8 | 63.3* | -18.4 | -1.2 | x | 0.4 | 54.3* | 6.0
Cc1ccc(-n2nc3ccc(N)cc3n2)cc1Cl | x | 32.4* | x | x | 2.6 | x | -41.8 | -1.4
O=C(Nc1ccccc1O)c1cccc(S(=O)(=O)N2CCOCC2)c1 | -4.3 | 0.4 | 2.4 | 0.3 | -17.5 | 1.2 | x | x
CCOC(=O)c1c(C)[nH]c(C)c1C(=O)COC(=O)c1cc2ccccc2cc1OC | -6.4 | -7.5 | 19.9 | 1.2 | 47.2 | 2.2 | x | x
Cc1ccc2nc(C)cc(NCCO)c2c1 | 5.4 | 0.3 | -30.0 | 1.8 | 9.7 | 0.2 | x | x
Oc1ccc(N2CCN(Cc3cc4c(cc3Br)OCCO4)CC2)cc1 | x | 39.0* | x | x | -3.9 | x | -12.9 | -1.2
CCc1ccc(-c2cc(C(=O)Nn3cnnc3)c3ccccc3n2)cc1 | -0.5 | 43.0* | -12.2 | -7.2 | 4.8 | -2.8 | 46.4* | -1.3
O=C(NC(=S)NNC(=O)c1ccccc1O)c1ccco1 | -3.2 | 33.0* | 8.4 | 2.5 | -13.7 | 0.3 | 30.2* | 2.0
Cc1cccnc1NC(=S)NCc1ccco1 | -2.0 | 32.3* | -3.0 | -2.2 | -5.8 | -0.8 | -19.6 | -4.9
Cc1occc1C(=O)NNC1=CC(=O)CC(C)(C)C1 | -1.1 | 54.6* | 28.8 | 0.6 | 8.2 | 0.3 | 30.2* | 4.1
Oc1ccc(-c2cn3c(n2)SCC3)cc1 | -2.3 | -2.5 | -4.5 | -1.1 | 1.7 | -0.6 | x | x
N#Cc1c(NC(=O)c2ccc([N+](=O)[O-])o2)sc2c1CCC2 | x | 12.8 | x | x | -3.2 | x | x | x
SMILES | RBBP9 inh | PfM18AAP inh-1 | TbHK1 inh | TNF necrop inh | Hep lipid drop | L929 necroptosis | PfM18AAP inh-2 | CTSL1 confirm
C(=N\Nc1ccc2nncn2n1)/c1ccco1 | -4.3 | 33.9* | -47.2 | -0.2 | 13.3 | 0.5 | 3.4 | 2.1
CC(=O)NCc1ccc(-c2csc(N)n2)s1 | -2.3 | 36.8* | -6.7 | 0.5 | x | 2.9 | -52.3 | -5.7
CCOC(=O)C1CCN(CC(=O)c2c(C)n(C)c3ccc(OC)cc23)CC1 | x | 7.4 | x | x | -46.7 | x | x | x
COC(=O)[C@H](CC(C)C)NC(=O)c1cc2c(cn1)[nH]c1ccccc12 | x | 39.5* | x | x | -3.6 | x | 13.0 | 7.5
Nc1c(-c2ccc(Cl)cc2)cnc2c(-c3ccc(F)cc3)cnn12 | x | -0.7 | x | x | x | x | x | x
CCc1ccc(CN2CCCC(CCC(=O)N3CCN(c4ccccn4)CC3)C2)o1 (stereo unspecified) | 4.2 | 2.3 | -4.1 | 6.1 | 10.8 | 0.0 | x | x
CCN(CC)S(=O)(=O)c1cc([N+](=O)[O-])ccc1NNC(=O)Nc1ccccc1OC | -7.2 | 55.9* | -4.7 | 1.0 | 7.9 | 0.5 | 13.2 | 4.2
CC(C)c1ccc(NC(=O)C2CCC(CNC(=O)[C@@H]3Cc4ccccc4CN3)CC2)cc1 (stereo partly specified) | x | -4.0 | x | x | -0.4 | x | x | x
O=C(OCn1cncn1)c1ccc(Cl)cc1Cl | -11.9 | 53.2* | -3.7 | -2.1 | 3.4 | 0.0 | 29.0* | 6.4
CCC(=O)Nc1cccc(-c2cc3ccccc3oc2=O)c1 | -7.8 | -13.9 | -25.0 | -0.4 | -0.3 | 26.4 | x | x
COc1ccc(C(=O)NNC2=CC(=O)CC(C)(C)C2)cc1OC | -6.4 | 40.0* | -8.3 | 1.4 | -2.1 | x | 4.2 | -4.1
CCCCCOC(=O)C1=C(C)Nc2nnnn2C1c1ccccc1Cl (stereo unspecified) | -3.6 | -3.7 | -1.0 | -2.1 | 24.3 | -0.6 | x | x
Cc1ccccc1CS(=O)(=O)CCC(=O)NCc1ccccn1 | -6.2 | 5.5 | 4.2 | 0.4 | x | 0.9 | x | x
CC(=O)c1sc2nsc(SCCN3CCCCC3)c2c1N | -10.6 | 33.2* | -24.0 | -3.8 | -50.8 | 0.5 | -40.8 | -5.4
CC(C)n1cnc2c(=S)nc[nH]c21 | 3.1 | 23.9 | -13.3 | 1.4 | 8.6 | 0.6 | -45.9 | 5.0
C=CCN1C(=O)/C(=C2/Sc3ccccc3N2CC)SC1=S | x | 2.5 | x | x | 2.5 | x | x | x
CCOC(=O)c1sc(N(Cc2ccccc2)C(=O)CSc2ncn[nH]2)nc1C | 2.5 | 90.5* | 1.3 | -2.3 | 0.8 | 1.4 | -35.8 | -3.0
CCOc1cc(C2C3=C(CC(C)(C)CC3=O)N(CCOC)C3=C2C(=O)CC(C)(C)C3)ccc1O | x | 11.7 | x | x | -10.0 | x | x | x
COc1ccc(CCC(=O)N2CCN(c3ccccc3)CC2)cc1OC | x | -4.6 | x | x | -21.5 | x | x | x
CCN(CC)c1ccc(C=Nc2ccc(C)cc2C)c(O)c1 | -4.8 | -5.0 | -25.9 | 0.2 | 15.6 | -0.6 | x | x
O=C(Nc1ccc(N2CCOCC2)nc1)c1ccc(Cl)cc1 | 2.5 | 6.7 | -12.5 | -5.2 | 1.1 | 0.7 | x | x
C=CCc1cccc2cc(C(=O)NCc3cccnc3)c(=O)oc12 | -3.7 | -2.3 | -17.4 | 0.1 | -10.6 | -0.4 | x | x
CC(C)=NNc1nc2c(c(=O)[nH]c(=O)n2C)n1CCCc1ccccc1 | x | 35.8* | x | x | -0.1 | x | -28.9 | -7.1

Source: PubChem
